Screening data: PubChem BioAssay, several laboratories
The list is not random: actives were taken first. Their share in the collection is about 4.9%.
RAM network inh: inhibitors of the yeast RAM network. S. cerevisiae dse1pr::URA3 reporter, 5-FOA growth OD615, 2 d; analog-sensitive cbk1-as2 kinase mutant strain. inhibition, % at 50 µM. 1.8% of 190,000 active;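 active means inhibition above a set limit, 3 SD over mean compound inhibition, cut at about 8.4% in these data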;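 further: 0% = DMSO-only wells with no growth and 100% = 10 µM 1-NA-PP1 full growth; inhibition rescues growth on 5-FOA so higher OD means more RAM inhibition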
NPY-Y1 antag: antagonists of human neuropeptide Y receptor Y1. inhibition, % at 3.6 µM. HEK293-CNG Y1 cells, membrane potential fluorescence; NPY at EC95, then isoproterenol. 1% of 200,000 active. P25929;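 active means inhibition above the campaign mean inhibition of all tested compounds plus 3 SD, cut at about 20% in these data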;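 further: 0% = DMSO wells given NPY plus isoproterenol and 100% = isoproterenol alone without NPY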
Target sequence (P25929 whole entry, looked up): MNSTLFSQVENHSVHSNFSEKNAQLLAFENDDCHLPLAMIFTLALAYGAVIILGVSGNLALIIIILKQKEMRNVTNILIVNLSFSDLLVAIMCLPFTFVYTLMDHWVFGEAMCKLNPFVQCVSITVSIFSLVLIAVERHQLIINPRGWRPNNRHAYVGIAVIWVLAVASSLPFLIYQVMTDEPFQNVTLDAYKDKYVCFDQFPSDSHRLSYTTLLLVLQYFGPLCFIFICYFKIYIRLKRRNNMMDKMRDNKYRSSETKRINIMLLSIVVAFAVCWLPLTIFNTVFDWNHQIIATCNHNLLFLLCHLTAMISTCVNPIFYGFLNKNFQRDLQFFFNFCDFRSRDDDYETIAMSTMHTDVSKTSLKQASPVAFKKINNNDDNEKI
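Test system: HEK293 cells co-expressing NPY Y1 receptor and cyclic-nucleotide gated channel; Also added: NPY (25 nM), isoproterenol (1 µM), Ro 20-1724 (25 µM); Compound dosing: one concentration, 3.6 µM, in 0.4% DMSO; Timing: dye 3 h, compound 60 min room temperature, stimulation 45 min; Technique: Membrane-potential fluorescent dye readout.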
NPY-Y1 PAM-ag: human NPY-Y1 potentiation or agonism, primary screen; P25929; NPY-Y1 expressing cells, potentiator/agonist activation; activation, % at 3.6 µM; 0.37% of 220,000 active; in the data active means activation above about 33%, passing the limit was not always enough;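 further: cells stimulated with NPY at EC10 then isoproterenol at EC100; 0% = low agonist plus stimulus and 100% = saturating agonist plus stimulus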
WT yeast gro inh: growth inhibition of WT yeast, mitochondrial fusion screen. 2.1% of 190,000 active. AID 1362. mitochondrial fusion phenotypic screen, WT strain. inhibition, % at 10 µM; in the data active means inhibition above about 58%; tested in S. cerevisiae
NPY-Y2 PAM-ag: potentiators or agonists of human neuropeptide Y receptor Y2; P49146; cells expressing NPY-Y2, potentiator/agonist read-out; activation, % at 3.6 µM; 0.45% of 220,000 active; in the data active means activation above about 27%;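 further: cells stimulated with NPY near EC25 plus isoproterenol at EC100; 0% = vehicle plus submaximal agonist and 100% = vehicle plus saturating agonist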
NPY Y2 blocker: antagonists of human neuropeptide Y receptor Y2; P49146; NPY-Y2 expressing cells, antagonist mode; inhibition, % at 2.7 µM; 0.99% of 140,000 active; AID 793; in the data active means inhibition above about 17%;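 further: 0% = vehicle with agonist challenge and 100% = reference antagonist with challenge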
The depositor's hits bear a star; . = no result given.

SMILES | RAM network inh | NPY-Y1 antag | NPY-Y1 PAM-ag | WT yeast gro inh | NPY-Y2 PAM-ag | NPY Y2 blocker
O=C(CCn1c(=O)c2ccccc2n(Cc2cc(=O)n3ccccc3n2)c1=O)NCc1ccco1 | 11* | -2 | -7 | 1 | 2 | 0
Cc1ccc2nc(N(CCCN(C)C)C(=O)CN3C(=O)c4ccccc4C3=O)sc2c1 | 0 | -1 | 9 | 17 | -1 | .
COc1ccccc1NS(=O)(=O)c1cccc(C(=O)OCc2nc3ccccc3s2)c1 | 8.4* | 7 | -3 | 37 | -2 | 5
CCc1ccccc1N(C1=NCCCS1)S(=O)(=O)c1ccc(C(C)(C)C)cc1 | 5 | -2 | -5 | 66* | 12 | 10
O=C(CSCc1ccc(Cl)cc1)NN=C1CCCC1 | 0 | 3 | -9 | 2 | -4 | 3
COc1ccc(OC)c(NC(=S)NCCC(c2ccccc2)c2ccccc2)c1 | . | 2 | -9 | . | 1 | 4
O=C(CCC1CC(=O)Nc2ccccc21)NCc1ccccc1 (configuration not stated) | 2 | 10 | -7 | 8 | 10 | 3
CO/N=C/C(=N\Nc1ccccc1)C(=O)c1ccccc1 | 2 | 14 | 3 | 18 | -2 | .
COc1ccccc1NC(=S)N(Cc1ccco1)Cc1cc2cc(C)c(C)cc2[nH]c1=O | 9.5* | -3 | -35 | 9 | -5 | 6
N=c1c2c(n(Cc3ccc(Cl)cc3)c3c1CCC3)CCC2 | 2 | -6 | 4 | 62* | 5 | 1
COc1cnc(-c2ccccn2)nc1Sc1ccc(F)cc1 | -2 | 8 | -21 | 68* | -18 | .
CC(C)Sc1oc(-c2ccco2)nc1S(=O)(=O)c1ccc(F)cc1 | 1 | -4 | -13 | 15 | -4 | 1
COc1cc(OC)cc(C(=O)NCc2ccc(-n3cccc3)cc2)c1 | 11* | 5 | 0 | 19 | -24 | .
CC1CCN(C(=O)/C=C/c2ccc(C(C)(C)C)cc2)CC1 | 0 | 8 | -32 | 62* | -22 | 8
NC(=O)c1cccn1Cc1cccc(Cl)c1 | 2 | -1 | 95* | 5 | 33* | 1
O=C(NC12CC3CC(CC(C3)C1)C2)c1ccc(=O)oc1 | 8.7* | -3 | -8 | -11 | -5 | 1
Cc1cc(Oc2ccc3ccccc3c2)nc(SCC(=O)c2ccccc2)n1 | 11* | 50* | -114 | 1 | -17 | 41*
COc1cccc(-c2nnn(CC(=O)O)n2)c1 | 2 | 26* | -47 | -2 | -33 | 2
Cc1ccc(S(=O)(=O)/C(C#N)=C/c2ccccc2OCc2ccccc2)cc1 | 8.6* | 3 | 6 | 30 | 2 | -1
Oc1ccccc1/C=N/Nc1ccccc1 | 1 | -6 | -4 | 79* | 5 | 2
COc1ccc(C2(C)NC(=O)N(CC(=O)Nc3ccc(-c4nc5ccc(C)cc5s4)cc3)C2=O)cc1 (configuration not stated) | 6 | -12 | 39* | 16 | 56* | .
CC1CCCC(C)N1C(=O)CSc1nnc(-c2c[nH]c3ccccc23)o1 (configuration not stated) | 4 | -1 | 10 | 13 | 8 | 6
Cc1ccc(S(=O)(=O)Nc2ccc3oc(=O)sc3c2)c(C)c1 | 0 | 0 | 22 | 61* | 6 | 0
CCc1cc(-c2n[nH]c(=S)n2CC)cs1 | 0 | 12 | -9 | 12 | -2 | 5
O=C(O)CCCSc1nccn1-c1ccccc1 | 0 | 6 | 1 | 12 | -2 | .
SMILES | RAM network inh | NPY-Y1 antag | NPY-Y1 PAM-ag | WT yeast gro inh | NPY-Y2 PAM-ag | NPY Y2 blocker
COc1cc(OC)cc(C(=O)NC(=S)NCCc2ccccc2)c1 | 10* | 14 | -40 | -3 | -25 | 7
C/C(=N\Nc1cccc2cccnc12)c1ccc(C)cc1 | 1 | 1 | -4 | 74* | -7 | .
Nc1cc(=O)[nH]c(=S)n1-c1ccccc1 | 0 | 5 | 6 | 59* | -8 | 2
Cc1ccc(N(CC(=O)N2CCc3ccccc32)C2=NC(=O)CS2)cc1 | 1 | -1 | -29 | 5 | -2 | 7
CC(C)NCC(O)COCc1ccc(Cl)cc1 (configuration not stated) | 1 | -6 | 35 | 5 | 36 | 3
COc1cc(C(C)=O)ccc1OCC(O)CN(CCO)Cc1ccccc1 (configuration not stated) | 3 | 8 | 9 | -25 | 19 | .
CCOC(=O)c1ccc(N2C(=O)CC(N(Cc3ccc4c(c3)OCO4)C(=O)Nc3ccccc3)C2=O)cc1 (configuration not stated) | 3 | 5 | 15 | 18 | -1 | 4
Nc1ccccc1Nc1ccncc1[N+](=O)[O-] | 1 | -2 | 12 | -4 | -2 | 2
COc1ccccc1N(CC(=O)NCc1cccnc1)S(C)(=O)=O | 0 | -2 | 21 | 1 | 7 | -1
CC1CCCN(CC(=O)Nc2ccc(S(=O)(=O)NC3CCCCC3)cc2)C1 (configuration not stated) | 0 | -7 | 5 | 98* | 2 | 2
CC(=O)Oc1cc2c(cc1Cl)C1(CC(c3ccccc3Cl)O2)CC(C)(C)NC(=S)N1 (configuration not stated) | 5 | -3 | 20 | 63* | -8 | 1
Cc1cc[n+](CC(=O)c2ccc(NC(=O)c3ccccc3)cc2)c2ccccc12 | 1 | 3 | -25 | 61* | -10 | .
CN1CCCNc2nc3ccccc3nc21 | . | . | -16 | . | 1 | .
Cc1ccc(C(=O)N/C(=C\c2ccc(Br)cc2)c2nc(=S)[nH][nH]2)cc1 | 6 | -14 | 47* | 14 | 21 | -5
O=C(NC(=S)N1CCc2ccccc21)C1CCC1 | 1 | 1 | 0 | -5 | -13 | .
CCOc1ccc(NC(=O)Cn2nnc3c(cnn3-c3ccc(F)cc3)c2=O)cc1 | 5 | 0 | 11 | 12 | -13 | .
Cc1cc(Oc2cnn(C(C)(C)C)c(=O)c2Cl)cc(C(C)C)c1 | 3 | 8 | -19 | 67* | -18 | 3
CCOC(=O)c1c(C)[nH]c(C(=O)OCC(=O)Nc2cc(Cl)ccc2OC)c1C | 2 | -2 | -14 | 85* | -27 | 1
O=C(CN1CC[n+]2c(-c3cccs3)csc21)c1ccc(-c2ccccc2)cc1 | 0 | -1 | -15 | 69* | -6 | .
N#CC(c1cccc(Cl)c1)c1ccc2c(C(F)(F)F)cc(C(F)(F)F)nc2n1 (configuration not stated) | 4 | -9 | 28 | 81* | 3 | 9
CN(C)S(=O)(=O)c1cc(NC(=O)COC(=O)Cc2cccc3ccccc23)ccc1Cl | 8.7* | 5 | -6 | 9 | 2 | 3
